According to ChEMBL document CHEMBL5149984, “Discovery of HN37 as a Potent and Chemically Stable Antiepileptic Drug Candidate” (J Med Chem, 2021):

Tests used:
[1] = molecular target: T1, Potassium voltage-gated channel subfamily KQT member 2/member 3 (Rattus norvegicus) (UniProt O88943+O88944); experiment: Agonist activity at rat KCNQ2/3 channel expressed in CHO cells assessed as amplitude change of outward current at 10 uM by patch clamp method; type: cell-based; conditions: filed as agonist
How it was run: (§1)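 Whole-cell patch clamp at room temperature on CHO cells (DMEM/F12, 10% FBS) transiently co-transfected with EGFP and hKCNQ1, rKCNQ2, rKCNQ3 A278T, hKCNQ4 or hKCNQ5; KCNQ2/3 at 1:1 cDNA ratio. Pipette solution 145 mM KCl, 5 mM MgATP, pH 7.3; bath 140 mM NaCl, 5 mM KCl, pH 7.4, under perfusion. V1/2 from Boltzmann fits; I/I0 is current amplitude with versus without compound; n = 4−6.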

[2] = AUC(0 to t) in Sprague-Dawley rat at 2 mg/kg, po measured upto 24 hrs by LC-MS/MS method; type: ADME, organism-based; design: dose 2 mg/kg, time < 24 hrs, route po; conditions: in vivo
How it was run: (§2)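 Male SD rats (180−220 g) dosed orally at 2, 6 or 20 mg/kg in escalating fashion, handled as in the mouse study: 12 h fast, acetonitrile extraction of plasma, LC−MS/MS quantification. AUC0−t by trapezoidal method to the last measurable concentration.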

[3] = Half life in Kunming mouse brain at 5 mg/kg, po measured upto 24 hrs by LC-MS/MS method; type: ADME, organism-based
How it was run: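 Male KM mice (18−24 g) fasted 12 h before and 2 h after dosing, given 5 mg/kg orally in 5% DMSO/5% Tween 80/90% normal saline (n = 3 per time point). Aortic blood taken at 0.25–24 h and whole brain collected. Acetonitrile extraction with internal standard, then LC−MS/MS. Bioavailability calculated against the 2 mg/kg i.v. arm.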

[4] = Cmax in Sprague-Dawley rat at 20 mg/kg, po measured upto 24 hrs by LC-MS/MS method; type: ADME, organism-based; design: time < 24 hrs, dose 20 mg/kg, route po; conditions: in vivo; how it was run: as §2
[5] = Cmax in Sprague-Dawley rat at 6 mg/kg, po measured upto 24 hrs by LC-MS/MS method; type: ADME, organism-based; design: time < 24 hrs, dose 6 mg/kg, route po; conditions: in vivo
How it was run: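 Male SD rats (180−220 g) given single oral doses of 2, 6 and 20 mg/kg; handled as in the mouse PK study (fasted 12 h before and 2 h after dosing, 5% DMSO/5% Tween 80/90% saline formulation). In a separate 6 mg/kg p.o. set, blood and brain were sampled together. Plasma and brain levels by LC−MS/MS.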

CYP2B6 = CYP2B6 (Homo sapiens, UniProt P20813); experiment: Inhibition of human liver microsome CYP2B6 at 0.10 to 50 uM preincubated with NADPH for 0.5 hrs followed by substrate addition by LC-MS/MS method relative to control; type: ADME; conditions: liver microsomes, dose 0.1-50 µM
CYP3A4 = CYP3A4 (Homo sapiens, UniProt P08684); experiment: Ratio of IC50 for human liver microsome CYP3A4 using testosterone as substrate in absence of NADPH to IC50 for human liver microsome CYP3A4 using testosterone as substrate in presence of NADPH; conditions: liver microsomes, probe testosterone, read-out: Ratio IC50
How it was run: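 Human liver microsomes preincubated 0.5 h with 0.10−50 μM compound, with or without NADPH, then CYP-specific probe substrates added (CYP3A4 with midazolam 1′-hydroxylation and with testosterone 6β-hydroxylation). Metabolites quantified by LC−MS/MS; % activity remaining computed against no-compound control. IC50 fitted by Probit model; ratio = IC50(−NADPH)/IC50(+NADPH).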

Rattus norvegicus = organism: Rattus norvegicus; experiment: Potency index, ratio of retigabine ED50 to test compound ED50 for anticonvulsant activity in MES induced rat model of seizure after 1 hr; type: functional
[6] = molecular target: T1, Potassium voltage-gated channel subfamily KQT member 2/member 3 (Rattus norvegicus); experiment: Agonist activity at rat KCNQ2/3 channel expressed in CHO cells assessed as shift of half voltage of maximal activation at 0.1 uM by patch clamp method; type: cell-based; conditions: filed as agonist; how it was run: as §1
[7] = Tmax in Kunming mouse brain at 5 mg/kg, po measured upto 24 hrs by LC-MS/MS method; type: ADME, organism-based
How it was run: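 Male KM mice (18–24 g), fasted 12 h before and 2 h after dosing, n = 3 per time point. Oral dose in 5% DMSO/5% Tween 80/90% saline; i.v. dose is that formulation diluted in saline with 1% Tween 80. Blood sampled 0.25–24 h after oral dosing, 0.083–24 h after i.v.; whole brain taken after oral dosing. Acetonitrile extraction with internal standard, LC-MS/MS.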

[8] = molecular target: T2, Potassium voltage-gated channel subfamily KQT member 1 (Homo sapiens, UniProt P51787); experiment: Agonist activity at human KCNQ1 channel expressed in CHO cells assessed as amplitude change of outward current at 0.1 uM by patch clamp method; type: cell-based; how it was run: as §1
T2 sequence (P51787 whole entry): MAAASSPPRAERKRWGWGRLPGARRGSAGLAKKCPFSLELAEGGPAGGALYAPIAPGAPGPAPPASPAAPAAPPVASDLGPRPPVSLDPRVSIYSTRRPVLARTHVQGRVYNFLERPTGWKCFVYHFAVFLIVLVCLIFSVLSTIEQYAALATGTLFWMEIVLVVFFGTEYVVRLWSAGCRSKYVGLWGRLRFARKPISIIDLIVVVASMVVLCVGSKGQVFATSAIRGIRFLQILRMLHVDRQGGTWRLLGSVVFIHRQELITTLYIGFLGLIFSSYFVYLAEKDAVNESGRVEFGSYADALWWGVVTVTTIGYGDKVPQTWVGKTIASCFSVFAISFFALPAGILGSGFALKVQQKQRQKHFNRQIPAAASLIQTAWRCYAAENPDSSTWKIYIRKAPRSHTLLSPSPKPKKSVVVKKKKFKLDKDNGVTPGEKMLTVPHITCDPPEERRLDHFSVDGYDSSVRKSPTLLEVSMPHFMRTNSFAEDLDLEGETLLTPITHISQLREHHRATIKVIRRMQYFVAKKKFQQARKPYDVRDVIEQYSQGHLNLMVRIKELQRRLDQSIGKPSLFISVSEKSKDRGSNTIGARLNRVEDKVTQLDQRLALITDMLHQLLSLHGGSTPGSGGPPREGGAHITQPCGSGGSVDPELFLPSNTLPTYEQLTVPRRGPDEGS

CYP1A2 = CYP1A2 (Homo sapiens, UniProt P05177); experiment: Ratio of IC50 for human liver microsome CYP1A2 in absence of NADPH to IC50 for human liver microsome CYP1A2 in presence of NADPH; conditions: liver microsomes, read-out: Ratio IC50
[9] = Clearance in Kunming mouse plasma at 2 mg/kg, iv measured upto 24 hrs by LC-MS/MS method; type: ADME, organism-based
How it was run: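 Male KM mice fasted 12 h before and 2 h after iv dosing at 2 mg/kg (oral formulation of 5% DMSO/5% Tween 80/saline diluted with saline containing 1% Tween 80); n = 3 per time point. Blood from the retro-orbital venous plexus at 0.083–24 h; plasma extracted with acetonitrile plus internal standard and analysed by LC−MS/MS.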

Mus musculus = experiment: Anticonvulsant activity in MES induced Kunming mouse model of seizure at 2.5 mg/kg, po after 0.25 to 2 hr; type: functional; conditions: time 0.25-2 hrs
How it was run: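 MES test in male KM mice. Compounds freshly suspended in 0.5% CMC-Na and given by gavage at 20 mL/kg; 160 V stimulus through ear clips. Protection scored as absence of hindlimb tonic extension; time course at 0.25, 0.5, 1 and 2 h, otherwise tested at 1 h. ED50 from dose−response by nonlinear regression; Fisher's exact test versus vehicle.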

Sequence of CYP2B6 (P20813 whole entry): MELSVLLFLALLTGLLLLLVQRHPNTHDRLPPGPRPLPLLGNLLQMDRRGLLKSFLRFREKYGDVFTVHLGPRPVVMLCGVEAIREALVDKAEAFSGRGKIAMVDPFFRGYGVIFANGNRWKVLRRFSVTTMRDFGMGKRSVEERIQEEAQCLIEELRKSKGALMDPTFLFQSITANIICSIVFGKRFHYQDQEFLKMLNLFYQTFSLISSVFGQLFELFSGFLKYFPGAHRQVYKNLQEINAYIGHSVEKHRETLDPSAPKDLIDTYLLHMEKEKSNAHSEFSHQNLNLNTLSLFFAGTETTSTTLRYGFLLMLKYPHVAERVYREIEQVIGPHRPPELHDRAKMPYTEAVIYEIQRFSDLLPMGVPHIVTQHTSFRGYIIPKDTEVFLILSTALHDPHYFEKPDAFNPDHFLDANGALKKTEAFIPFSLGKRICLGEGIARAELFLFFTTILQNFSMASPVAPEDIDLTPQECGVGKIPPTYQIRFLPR
Sequence of CYP3A4 (P08684 whole entry): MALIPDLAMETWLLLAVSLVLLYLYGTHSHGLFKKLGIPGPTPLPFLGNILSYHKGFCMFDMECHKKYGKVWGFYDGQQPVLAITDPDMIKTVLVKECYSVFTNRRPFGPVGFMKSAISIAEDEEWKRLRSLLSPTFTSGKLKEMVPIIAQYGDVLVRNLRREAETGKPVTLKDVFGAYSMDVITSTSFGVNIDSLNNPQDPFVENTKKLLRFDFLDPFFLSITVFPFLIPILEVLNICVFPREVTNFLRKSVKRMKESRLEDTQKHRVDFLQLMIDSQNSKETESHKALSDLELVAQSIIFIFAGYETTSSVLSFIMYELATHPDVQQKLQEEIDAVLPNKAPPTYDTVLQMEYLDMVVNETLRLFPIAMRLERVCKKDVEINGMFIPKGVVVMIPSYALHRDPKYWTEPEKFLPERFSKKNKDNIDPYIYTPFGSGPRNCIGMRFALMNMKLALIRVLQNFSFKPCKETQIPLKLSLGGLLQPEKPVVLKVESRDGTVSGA
Sequence of CYP1A2 (P05177 whole entry): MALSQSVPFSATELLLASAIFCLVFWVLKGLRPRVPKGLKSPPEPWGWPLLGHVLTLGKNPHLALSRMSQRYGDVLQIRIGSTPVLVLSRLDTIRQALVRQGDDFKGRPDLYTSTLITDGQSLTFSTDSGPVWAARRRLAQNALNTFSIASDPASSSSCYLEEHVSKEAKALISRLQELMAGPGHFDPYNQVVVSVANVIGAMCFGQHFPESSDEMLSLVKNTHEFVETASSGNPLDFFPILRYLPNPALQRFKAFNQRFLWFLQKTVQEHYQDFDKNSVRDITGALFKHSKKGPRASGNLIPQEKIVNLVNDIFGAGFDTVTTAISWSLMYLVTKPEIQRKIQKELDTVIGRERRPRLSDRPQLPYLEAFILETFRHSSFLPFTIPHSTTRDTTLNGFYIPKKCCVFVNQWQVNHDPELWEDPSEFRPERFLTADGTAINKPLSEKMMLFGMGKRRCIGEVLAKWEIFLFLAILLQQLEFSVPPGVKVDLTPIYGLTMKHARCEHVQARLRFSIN

Compound | Activity [1] | AUC(0-t) at 24 h [2] | half-life [3] | Cmax [4] | Cmax [5] | inhibition at 0.5 h, up to 50 µM (CYP2B6) | IC50 shift (CYP3A4) | Ratio ED50 (Rattus norvegicus) | Activity [6] | Tmax [7] | Activity [8] | IC50 shift (CYP1A2) | clearance [9] | Activity (Mus musculus)
CCOC(=O)Nc1ccc(NCc2ccc(F)cc2)cc1N [EZOGABINE] | 1.97 | – | – | – | – | – | – | – | – | – | – | – | – | –
C#CCN(Cc1ccc(F)cc1)c1cc(C)c(NC(=O)OC)c(C)c1 | – | 247 ng·h/mL | 1.95 h | 323 ng/mL | 264 ng/mL | < 25% | < 1.5 | 2 | -60.2 mV | 0.25 h | 0.99 | > 1.5 | 61.3 mL/min/kg | 40%
